# VIM-2 inh: inhibitors of Pseudomonas aeruginosa VIM-2 metallo-beta-lactamase; purified VIM-2, nitrocefin hydrolysis, epi-absorbance fluorescence; inhibition, % at 5.6 µM; actives 0.89% (n = 290,000); AID 1527;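 active = inhibition above the mean of all tested compounds plus 3 SD, cutoff set per screening run, cut at about 7.5% in these data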;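 also: red hydrolysis product quenches plate fluorescence so inhibitors raise well fluorescence; 0% = enzyme with DMSO and 100% = DMSO without enzyme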
# FID counter: counter-screen for HCV NS3 helicase inhibitors: DNA intercalator displacement; DNA fluorescent intercalator displacement, fluorescence; inhibition, % at 7.9 µM; actives 0.17% (n = 290,000); in the data active = inhibition above about 37%;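 also: 0% = vehicle and 100% = reference compound; higher means more ethidium bromide displaced from hairpin DNA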
# RAD54 branch: blocks human RAD54 Holliday junction branch migration; inhibition, % at 10.4 µM; actives 0.14% (n = 360,000); FAM/BHQ fluorescence; Q92698;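 active = mean normalized replicate activity at least 40 and at least half of replicates scoring 40 or more; inconclusive = only one of the two criteria met; inactive = mean below 40 and under half of replicates reaching 40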;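 also: 0% = median of neutral control wells and 100% = median of positive control wells; inhibitors cause a drop in the FAM fluorescence signal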
# Target sequence (Q92698 whole entry, looked up): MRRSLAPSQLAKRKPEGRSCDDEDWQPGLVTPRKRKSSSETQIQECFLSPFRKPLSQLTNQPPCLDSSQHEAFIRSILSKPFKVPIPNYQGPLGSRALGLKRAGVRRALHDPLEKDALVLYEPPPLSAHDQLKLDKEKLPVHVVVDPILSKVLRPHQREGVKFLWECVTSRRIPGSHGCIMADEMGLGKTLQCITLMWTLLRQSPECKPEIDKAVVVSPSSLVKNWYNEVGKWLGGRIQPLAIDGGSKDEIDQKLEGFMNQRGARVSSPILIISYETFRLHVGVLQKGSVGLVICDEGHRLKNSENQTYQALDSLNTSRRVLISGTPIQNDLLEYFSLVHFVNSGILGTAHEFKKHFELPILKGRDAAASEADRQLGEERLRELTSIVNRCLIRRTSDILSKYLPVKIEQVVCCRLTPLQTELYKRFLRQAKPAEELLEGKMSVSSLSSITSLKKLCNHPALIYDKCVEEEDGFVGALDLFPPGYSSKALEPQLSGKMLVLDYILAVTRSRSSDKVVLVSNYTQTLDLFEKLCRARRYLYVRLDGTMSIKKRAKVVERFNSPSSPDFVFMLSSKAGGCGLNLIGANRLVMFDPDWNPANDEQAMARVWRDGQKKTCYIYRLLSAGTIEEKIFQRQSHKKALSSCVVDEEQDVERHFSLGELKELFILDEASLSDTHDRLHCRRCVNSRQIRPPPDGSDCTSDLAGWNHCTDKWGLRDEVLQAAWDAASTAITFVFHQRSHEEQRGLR
# PvdQ inh: blocks Pseudomonas aeruginosa PvdQ acylase activity; actives 0.063% (n = 340,000); inhibition, % at 10 µM; purified PvdQ acylase, fluorescence plate reader; in the data active = inhibition above about 30%, passing the limit was not always enough; inconclusive = no clear call, values can overlap the other calls;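 also: 0% = vehicle neutral wells and 100% = reference inhibitor wells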
# IMP-1 inhibitor: inhibitors of Pseudomonas aeruginosa IMP-1 metallo-beta-lactamase. purified IMP-1, nitrocefin hydrolysis, epi-absorbance fluorescence. actives 0.45% (n = 290,000). inhibition, % at 5.6 µM;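 active = inhibition above the mean plus 3 SD of all compounds in the same screening run, cut at about 4.5% in these data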;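 also: 0% = IMP-1 with DMSO and 100% = DMSO wells lacking enzyme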
#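 System: Purified IMP-1 | Read-out basis: Percent enzyme inhibition | Controls: IMP-1 with DMSO as 0%, enzyme-free DMSO as 100% | Replicates: One well per compound | Doses: 5.6 µM nominal single concentration | Detection: Epi-absorbance fluorescence, 480 nm excitation, 530 nm emission | Incubation: 25 °C, 15 min preincubation, 25 min reaction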
# Rad54 DNA ctr: counter-screen for Rad54 inhibitors: DNA binding compounds. shares compounds with RAD54 branch. Acridine orange-DNA displacement, fluorescence polarization, 20 min. AC50, µM (titrated, usually from 35 µM), inactives show at the top dose activity change, negative = DNA binding. actives 8% (n = 460). AID 651673;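 active = signal drop giving an AC50 within twice the top valid tested concentration of each sample, actives reach about 35 µM in these data; inactive = activity opposite to expected, plus the rest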;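 also: polarization loss reports compound binding to salmon sperm DNA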
# Active calls of the source: *; i = inactive; u = inconclusive; x = no result given. The list is not random: actives were taken first. Their share in the collection is about 1%.
SMILES,VIM-2 inh,FID counter,RAD54 branch,PvdQ inh,IMP-1 inhibitor,Rad54 DNA ctr
COc1ccc2c(c1)c1ncn(CCN3CCCCC3)c(=O)c1n2C,4,19,52*,-20,1,15%
C[C@@H]1CN([C@H](C)CO)S(=O)(=O)c2ccc(-c3ccc(F)cc3)cc2O[C@@H]1CN(C)C,x,x,-1,x,x,x
Cc1nc2nc(C)c(C)nc2nc1C,x,x,56*,x,x,10%
CC(C)CC#Cc1ccc2c(c1)O[C@H](CN(C)Cc1ccc(C(=O)O)cc1)[C@@H](C)CN([C@H](C)CO)S2(=O)=O,x,x,5,x,x,x
Cc1ccc(C)c(N2CCN(C(=S)Nc3ccc4nc(N5CCN(C)CC5)cc(C)c4c3)CC2)c1,-3,47*,u,-12,-3,5%
Cn1nc(-c2ccccc2)cc1NS(=O)(=O)c1ccc(C#N)cc1,-3,-16,u,-12,-2,-8%
COc1ccc(NC(=O)Nc2ccc3c(c2)C(=O)N([C@@H](C)CO)C[C@H](C)[C@@H](CN(C)C(=O)C2CCCCC2)OCCCC[C@@H](C)O3)cc1,x,x,-1,x,x,x
CCCN(CCC)CCCNC(=S)Nc1ccc2nc(N3CCCC3)cc(C)c2c1,5,43*,99*,-4,-1,-1%
NC(=O)CN1CCN(CCN2C(=O)c3cccc4cccc(c34)C2=O)CC1,2,17,58*,-3,-1,-2%
N#Cc1nc(-c2ccc(F)cc2)oc1NCCCn1ccnc1,2,4,x,x,-2,x
COc1ccc(-c2cc3nc(NCCN4CCCC4)n(C)c(=O)c3s2)cc1OC,x,x,70*,x,x,0%
C[C@H](CO)N1C[C@H](C)[C@H](CN(C)C(=O)Cc2ccncc2)Oc2ncc(C3=CCCCC3)cc2C1=O,x,x,3,x,x,x
Cc1c(CN(C)C)c2c(n1C)C(=O)c1ccc(Br)cc1-2,0,27,71*,5,-2,i
COc1cc2sc3cc(NCc4ccc(C)o4)ccc3c(=O)c2cc1OC,x,x,11,-4,x,x
c1ccc(-c2cc3c(N4CCCC4)ncnc3s2)cc1,0,-8,x,6,-3,x
COc1ccc2cc3cc(C(=O)NCCCN4CCC(C)CC4)oc3nc2c1,9.9*,17,58*,-4,0,-20%
COc1ccc(-c2nc(C(=O)NCCCN3CCOCC3)cc3c2[nH]c2ccccc23)cc1OC,12*,28,94*,-12,-2,-21%
CCOCCCNC(=O)c1cc2c(=O)[nH]c3ccccc3c2s1,1,-21,x,-3,-7,x
COc1cc(Nc2c3ccccc3nc3ccccc23)cc(OC)c1OC,5,33,76*,-2,-3,-13%
COc1ccc(Nc2c3ccccc3nc3ccccc23)cc1,9.2*,26,101*,-12,-4,27µM*
O=C(c1ccc(Cl)cc1)N1CCCC(C(=O)N2CCN(c3ccccc3)CC2)C1 (stereo not given),1,-36,5,x,0,x
Cc1noc(C)c1NC(=O)Nc1ccc2c(c1)CC(=O)N([C@H](C)CO)C[C@H](C)[C@@H](CN(C)S(=O)(=O)c1ccc(F)cc1)O2,x,x,-14,x,x,x
CCN1CCN(c2cc(C)c3cc(NC(=S)N4CCC5(CC4)OCCO5)ccc3n2)CC1,0,17,u,-7,-1,-12%
Cc1ccc(C)c(S(=O)(=O)N2CCC(c3nc4c(nnn4Cc4ccc(F)cc4)c(=O)[nH]3)CC2)c1,-1,-20,3,-14,-1,x
OCCNc1nc(Nc2ccc(O)cc2)nc2ccccc12,3,4,52*,-10,-2,8%
SMILES,VIM-2 inh,FID counter,RAD54 branch,PvdQ inh,IMP-1 inhibitor,Rad54 DNA ctr
Cc1oc2c(C)c3oc(=O)c(CCC(=O)N4C[C@H]5C[C@@H](C4)c4cccc(=O)n4C5)c(C)c3cc2c1C,3,-55,-4,-17,-4,x
CCCCN(CC)CCCNC(=S)Nc1ccc2nc(N3CCN(CC)CC3)cc(C)c2c1,4,52*,71*,-13,-2,0%
Cc1[nH]ccc2c1[nH]c1cc(=O)ccc12,0,9,68*,-9,-3,-12%
COc1ccc2oc3cc(NCCN(C)C)ccc3c(=O)c2c1,x,x,86*,x,x,1%
O=C1CCC[C@@H]2c3[nH]c4ccccc4c3CCN12,x,x,1,x,x,x
CCS(=O)(=O)NCC[C@@H]1CC[C@H](NS(=O)(=O)c2ccccc2C)[C@H](CO)O1,x,x,2,x,x,x
CCCNC(=O)Nc1ccc2c(c1)C(=O)N(C)[C@@H]1CC[C@@H](CC(=O)OC)O[C@H]1CO2,x,x,3,x,x,x
C=CC(=O)Nc1ccc(N(C)c2ccnc(Nc3ccc(N4CCN(C)CC4)cc3)n2)cc1,x,x,75*,10,x,4%
Cc1ccc(S(=O)(=O)N[C@H]2CC[C@H](CCNC(=O)CN3CCOCC3)O[C@H]2CO)cc1,x,x,2,x,x,x
C(=C/c1nccc2c1[nH]c1ccccc12)/c1ccc2c(c1)OCO2,-2,4,59*,-20,-2,-9%
CCN(CC)CCNC(=S)Nc1ccc2nc(N3CCN(C)CC3)cc(C)c2c1,-5,44*,85*,-15,-3,-14%
COc1ccc(Cl)c2sc(N(CCN(C)C)C(=O)C3=COCCO3)nc12,x,x,u,-14,x,3%
CCN1CCN(CCCNC(=O)c2cc3c(=O)[nH]c4ccccc4c3s2)CC1,7,15,52*,0,-4,-17%
COc1ccc(Nc2nc(N3CCCCC3)nc3ccccc23)c(OC)c1,7,15,55*,-6,-2,9%
Cc1ccc2ncnc(NCCCN3CCOCC3)c2c1,-2,12,10,-8,-6,x
CCCN1CCN(C(=S)Nc2ccc3nc(N4CCN(CC)CC4)cc(C)c3c2)CC1,5,50*,62*,-16,-2,3%
CCCn1c(-c2ccncc2)n[nH]c1=S,3,6,x,1,0,x
Cc1cc(N2CCN(C)CC2)nc2ccc(NC(=S)NCCCN3CCN(C)CC3)cc12,0,36,78*,-6,-4,-6%
Cc1noc(C)c1NC(=O)Nc1ccc2c(c1)C(=O)N([C@@H](C)CO)C[C@@H](C)[C@@H](CN(C)C(=O)C1CCCCC1)OCCCC[C@H](C)O2,x,x,-7,x,x,x
Cc1ccc(S(=O)(=O)N2CCOCC2)c(C)c1NS(C)(=O)=O,0,3,u,-17,-3,0%
CCCc1cc(=O)oc2cc(OCC(=O)NCc3ccccn3)ccc12,1,-40,3,-17,-5,x
Nc1cc2c3c(cccc3c1)C(=O)N(CCN1CCCC1)C2=O,4,33,90*,-6,3,28µM*
COc1cccc2sc3ccc(NCCC4CCCN4C)cc3c(=O)c12 (stereo not given),8.4*,-4,61*,-8,-1,-12%
O=[N+]([O-])c1ccc(N2CCN(c3ccc(F)cc3)CC2)cc1,0,1,3,11,-1,x
N#Cc1c(NC(=O)C(=O)NCCCN2CCOCC2)sc2c1CCC2,-2,-3,x,-5,-1,x
COc1ccc(C(=O)Nc2ccc3c(c2)C(=O)N(C)C[C@@H](OC)[C@@H](C)CN[C@H](C)CO3)cc1,x,x,0,x,x,x

# High-throughput results from PubChem BioAssay.
